From ChEMBL document CHEMBL1123757, “Selective thromboxane synthetase inhibitors and antihypertensive agents. New derivatives of 4-hydrazino-5H-pyridazino[4,5-b]indole, 4-hydrazinopyridazino[4,5-a]indole, and related compounds” (J Med Chem, 1987)

Tests used:
Rattus norvegicus [1] = assay: Antihypertensive activity in spontaneously hypertensive rats (SHR) measured by percentage fall in arterial pressure (AP) at 25 mg/kg administered intraperitoneally at 3 h;No significance; format: functional, organism-based; parameters: dose 25 mg/kg; details: Artery
How it was run: (§1)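 Unanesthetized Okamoto-strain SHR, male and female, 8 weeks old, 300–350 g, systolic pressure ≥190 mmHg, heart rate 400–650 beats/min; five animals per dose. Given ip at 2.5 mL/kg, dissolved or suspended in normal saline or saline with 0.2% (carboxymethyl)cellulose and 1.0% Tween 80. Tail AP and CR recorded by mechanical transduction at set times; reported as percentage fall from control.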

Homo sapiens [2] = organism: Homo sapiens; assay: In vitro inhibition of platelet aggregation induced by ADP-II (PRP incubated for 5 minutes at 37 degree C) at 10e-5 M; format: functional
How it was run: (§2)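 Human venous blood anticoagulated with 3.8% sodium citrate (1:9). PRP from centrifugation at 800 rpm for 10 min at room temperature. Count adjusted with PPP to […]. Compound in saline with 10% ethylene glycol is added to PRP and incubated at 37 °C before the agonist. Agonists: ADP 2×10^-5 M, AA 0.6 mM, PGH2 2.8 μM, adrenaline 0.6 μM. Born absorbance aggregometry; n = 5.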

Rattus norvegicus [3] = assay: Antihypertensive activity in spontaneously hypertensive rats (SHR) measured by percentage fall in cardiac rhythm (CR) at 25 mg/kg administered intraperitoneally at 3 h; format: functional, Heart; details: route intraperitoneal; how it was run: as §1
Homo sapiens [4] = organism: Homo sapiens; assay: In vitro inhibition of platelet aggregation induced by ADP-II (PRP incubated for 60 minutes at 37 degree C) at 10e-5 M; format: functional; details: 1 h; how it was run: as §2
Rattus norvegicus [5] = assay: Antihypertensive activity in spontaneously hypertensive rats (SHR) measured by percentage fall in arterial pressure (AP) at 25 mg/kg administered intraperitoneally at 24 h;No significance; format: functional, organism-based; parameters: dose 25 mg/kg; details: Artery; how it was run: as §1
Homo sapiens [6] = organism: Homo sapiens; assay: In vitro inhibition of platelet aggregation induced by […] (PRP incubated for 5 minutes at 37 degree C) at 5 e-6 M;No significance; format: functional
Rattus norvegicus [7] = assay: Antihypertensive activity in spontaneously hypertensive rats (SHR) measured by percentage fall in cardiac rhythm (CR) at 25 mg/kg administered intraperitoneally at 24 h; format: functional, Heart; details: route intraperitoneal; how it was run: as §1
Rattus norvegicus [8] = assay: Antihypertensive activity in spontaneously hypertensive rats (SHR) measured by percentage fall in arterial pressure (AP) at 25 mg/kg administered intraperitoneally at 5 h;No significance; format: functional, organism-based; parameters: dose 25 mg/kg; details: Artery; how it was run: as §1
Homo sapiens [9] = organism: Homo sapiens; assay: In vitro inhibition of platelet aggregation induced by AA (PRP incubated for 60 minutes at 37 degree C) at 10e-5 M;No significance; format: functional; how it was run: as §2
Rattus norvegicus [10] = assay: Antihypertensive activity in spontaneously hypertensive rats (SHR) measured by percentage fall in cardiac rhythm (CR) at 25 mg/kg administered intraperitoneally at 5 h; format: functional, Heart; details: route intraperitoneal
How it was run: (§3)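 Conscious SHR (Okamoto strain), 8 weeks old, male and female, 300–350 g, systolic BP ≥190 mmHg, CR 400–650 beats/min. Given ip or po at 2.5 mL/kg in normal saline or saline with 0.2% (carboxymethyl)cellulose and 1.0% Tween 80. Tail AP and CR recorded by mechanical transduction at 1, 3, 5 and 24 h, five animals per dose. Effect expressed as % fall versus control.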

Homo sapiens [11] = organism: Homo sapiens; assay: In vitro inhibition of platelet aggregation induced by DD (PRP incubated for 5 minutes at 37 degree C) at 10e-5 M;No significance; format: functional; how it was run: as §2
Homo sapiens [12] = organism: Homo sapiens; assay: In vitro inhibition of platelet aggregation induced by AA (PRP incubated for 60 minutes at 37 degree C) at 5e-6 M;No significance; format: functional; how it was run: as §2
Homo sapiens [13] = organism: Homo sapiens; assay: In vitro inhibition of platelet aggregation induced by […] (PRP incubated for 5 minutes at 37 degree C) at 10e-5 M;NS means no significance; format: functional
Rattus norvegicus [14] = assay: Antihypertensive activity in spontaneously hypertensive rats (SHR) measured by percentage fall in cardiac rhythm (CR) at 25 mg/kg administered intraperitoneally at 1 h; format: functional, Heart; details: route intraperitoneal; how it was run: as §1
Rattus norvegicus [15] = assay: Antihypertensive activity in spontaneously hypertensive rats (SHR) measured by percentage fall in cardiac rhythm (CR) at 25 mg/kg administered intraperitoneally at 5 h;No significance; format: functional, organism-based; parameters: dose 25 mg/kg; details: Heart; how it was run: as §3
Rattus norvegicus [16] = assay: Antihypertensive activity in spontaneously hypertensive rats (SHR) measured by percentage fall in arterial pressure (AP) at 25 mg/kg administered intraperitoneally at 1 h;No significance; format: functional, organism-based; parameters: dose 25 mg/kg; details: Artery; how it was run: as §1
Rattus norvegicus [17] = assay: Antihypertensive activity in spontaneously hypertensive rats (SHR) measured by percentage fall in cardiac rhythm (CR) at 25 mg/kg administered intraperitoneally at 3 h;No significance; format: functional, organism-based; parameters: dose 25 mg/kg; details: Heart; how it was run: as §3
Homo sapiens [18] = organism: Homo sapiens; assay: In vitro inhibition of platelet aggregation induced by AA (PRP incubated for 60 minutes at 37 degree C) at 10e-5 M;NS means no significance; format: functional; how it was run: as §2
Homo sapiens [19] = organism: Homo sapiens; assay: In vitro inhibition of platelet aggregation induced by ADP-II (PRP incubated for 5 minutes at 37 degree C) at 10e-5 M;No significance; format: functional; how it was run: as §2
Rattus norvegicus [20] = assay: Antihypertensive activity in spontaneously hypertensive rats (SHR) measured by percentage fall in cardiac rhythm (CR) at 25 mg/kg administered intraperitoneally at 24 h;No significance; format: functional, organism-based; parameters: dose 25 mg/kg; details: Heart; how it was run: as §1

`Oc1ccc2[nH]c3c(O)nncc3c2c1` was tested, and the “Decrease in AP” value (Rattus norvegicus [1]) was “No significant values”, the inhibition at 10 µM (Homo sapiens [2]) was 87% and the “Decrease in CR” value (Rattus norvegicus [3]) was -11%. The inhibition at 10 µM (Homo sapiens [4]) was 100%, the “Decrease in AP” value (Rattus norvegicus [5]) was “No significant values” and the inhibition (Homo sapiens [6]) was “No significant values”. The “Decrease in CR” value (Rattus norvegicus [7]) was -8%, the “Decrease in AP” value (Rattus norvegicus [8]) was “No significant values” and the inhibition (Homo sapiens [9]) was “No significant values”. For the same compound, the “Decrease in CR” value (Rattus norvegicus [10]) was -7%, the inhibition (Homo sapiens [11]) was “No significant values” and the inhibition (Homo sapiens [12]) was “No significant values”.

With `CCOc1ccc2[nH]c3c(O)nncc3c2c1` the inhibition (Homo sapiens [13]) was “no significance”, the inhibition (Rattus norvegicus [1]) was “No significant values” and the “Decrease in CR” value (Rattus norvegicus [14]) was 6%. For the same compound, the inhibition at 10 µM (Homo sapiens [4]) was 100%, the “Decrease in AP” value (Rattus norvegicus [15]) was “No significant values” and the “Decrease in AP” value (Rattus norvegicus [5]) was “No significant values”. For the same compound, the “Decrease in CR” value (Rattus norvegicus [8]) was “No significant values”, the “Decrease in AP” value (Rattus norvegicus [16]) was “No significant values” and the “Decrease in CR” value (Rattus norvegicus [17]) was “No significant values”. For the same compound, the inhibition (Homo sapiens [18]) was “No significant values”, the inhibition (Homo sapiens [19]) was “No significant values” and the “Decrease in CR” value (Rattus norvegicus [20]) was “No significant values”.
